Measured values as given in ChEMBL document CHEMBL1817547, “Design, synthesis, and biological evaluation of curcumin analogues as multifunctional agents for the treatment of Alzheimer's disease” (Bioorg Med Chem, 2011).
The source made the active and inactive calls. The calls are words filed in the database; no cut-off is given here.

Assays:
[1] = Inhibition of self-mediated amyloid beta (1 to 42) aggregation after 48 hrs by thioflavin T fluorescence assay
Outline: (§1)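 Aβ1–42 (final 20 µM) incubated in 10 mM phosphate pH 7.4 at 37 °C for 48 h with or without compound (2, 5, 10, 20, 50 µM). Samples diluted into 50 mM glycine–NaOH pH 8.5 with 5 µM ThT, read at ex 450/em 485 nm. Inhibition % = (1 − IFi/IFc) × 100; mean ± SD from at least two independent measurements.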

[2] = Inhibition of self-mediated amyloid beta (1 to 42) aggregation at 50 uM after 48 hrs by thioflavin T fluorescence assay relative to control; outline: as §1
SH-SY5Y [3] = test: Cytotoxicity against human SH-SY5Y cells assessed as cell viability at 2.5 uM; assay type: cell-based
Outline: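 SH-SY5Y cells seeded at 3 × 10^4 per well, 24 h later exposed to 2.5 µM compound (final 0.05% DMSO) or vehicle for 24 h, then assessed for markers of cell death.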

[4] = Antioxidant activity assessed as trolox equivalent of APPH-induced radical scavenging activity at 0.625 to 2.5 uM by ORAC fluorescence assay; assay type: functional
Outline: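 AAPH (40 mM) peroxyl-radical decay of fluorescein (140 nM working solution) in 75 mM potassium phosphate pH 7.4; compounds from DMSO stocks tested at final 2.5, 1.25 and 0.625 µM. Each mixture in four replicates, at least four independent runs. Curves normalized to blank, net AUC computed, values expressed as Trolox equivalents from a Trolox standard curve.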

SH-SY5Y [5] = test: Antioxidant activity in human SH-SY5Y cells assessed as decrease of tert-butyl hydroperoxide-induced ROS production at 2.5 uM after 24 hrs using DCFH-DA by fluorescence assay; assay type: functional, cell-based
Outline: (§2)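 SH-SY5Y grown in DMEM with 10% supplement at 37 °C, 5% CO2, seeded 3 × 10^4 cells/well. After 24 h, compounds were added (2.5 µM; reference antioxidants at 20 µM). Cells were loaded with 5 µM DCFH-DA in PBS for 30 min at 37 °C, washed, then exposed to 0.1 mM t-BuOOH for 30 min. Fluorescence read at ex 485/em 535 nm, expressed as % of untreated control.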

SH-SY5Y [6] = test: Antioxidant activity in human SH-SY5Y cells assessed as decrease of tert-butyl hydroperoxide-induced ROS production at 20 uM after 24 hrs using DCFH-DA by fluorescence assay; assay type: functional, cell-based; outline: as §2
[7] = Metal chelating activity of the compound assessed as formation of iron complex at 20 uM by UV-vis spectrometry; assay type: functional
Outline: (§3)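 UV spectra recorded for 20 µM compound alone or with 20 µM ZnSO4, CuSO4 or FeSO4.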

[8] = Metal chelating activity of the compound assessed as formation of copper complex at 20 uM by molar ratio method; assay type: functional
Outline: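 Molar ratio method: compound solutions titrated with increasing CuSO4 or FeSO4; spectra obtained by subtracting CuSO4 and compound at matching concentrations, monitoring the band at 493 nm.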

[9] = Inhibition of amyloid beta (1 to 42) aggregation assessed as stabilization of […] structure at 10 uM after 32 hrs by CD spectroscopy assay
Outline: (§4)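 Aβ1–42 (20 µM) incubated at 37 °C with or without 10 µM compound in 10 mM sodium phosphate pH 7.4. At 0, 6, 12 and 32 h, far-UV CD spectra recorded at 25 °C from 190 to 260 nm in a 1 mm quartz cell (bandwidth 0.5 nm, scan 10 nm/min).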

[10] = Metal chelating activity of the compound assessed as formation of copper complex at 20 uM by UV-vis spectrometry; assay type: functional; outline: as §3
[11] = Inhibition of iron-induced amyloid beta (1 to 42) aggregation in HEPES buffer at pH 6.6 after 45 mins by thioflavin T fluorescence assay
Outline: (§5)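 Aβ1–42 (20 µM) co-incubated with 40 µM Cu2+ or Fe2+ (HEPES pH 6.6) or Zn2+ (HEPES pH 7.4), with 150 µM NaCl, with or without 40 µM compound or clioquinol, at 37 °C for 45 min. Samples diluted into 50 mM glycine–NaOH pH 8.5 with 5 µM ThT; fluorescence read at ex 450/em 485 nm.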

[12] = Inhibition of zinc-induced amyloid beta (1 to 42) aggregation in HEPES buffer at pH 7.4 after 45 mins by thioflavin T fluorescence assay; outline: as §5
[13] = Inhibition of amyloid beta (1 to 42) aggregation assessed as decrease of beta-sheet structure formation at 10 uM after 32 hrs by CD spectroscopy assay; outline: as §4
[14] = Inhibition of copper-induced amyloid beta (1 to 42) aggregation in HEPES buffer at pH 6.6 after 45 mins by thioflavin T fluorescence assay; outline: as §5
[15] = Inhibition of amyloid beta (1 to 42) fibril formation assessed as less thin and short fibrils at 20 to 40 uM after 12 hrs by transmission electron microscopic analysis
Outline: (§6)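 Aβ1–42 (40 µM) aggregated with or without 20 µM compound and sampled at 0, 12 and 32 h. Samples applied to grids, washed with water, negatively stained for 1 min with 2% uranyl acetate, blotted and examined by transmission EM.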

[16] = Inhibition of amyloid beta (1 to 42) fibril formation assessed as few short fibrils and many breakage points in fibrils at 20 to 40 uM after 32 hrs by transmission electron microscopic analysis; outline: as §6
[17] = Metal chelating activity of the compound assessed as formation of zinc complex at 20 uM by UV-vis spectrometry; assay type: functional; outline: as §3

Row | Structure (SMILES) | IC50 [1] [µM] | inhibition [2] [%] | Activity (SH-SY5Y [3]) | Ratio [4] | other results
1 | O=C1/C(=C/c2ccc(N3CCCCC3)cc2)CNC/C1=C\c1ccc(N2CCCCC2)cc1 | 17.2 | 64.5 | Non-toxic | 2.4 | –
2 | CN1CCN(c2ccc(/C=C/C(=O)c3ccc(C(=O)/C=C/c4ccc(N5CCN(C)CC5)cc4)cc3)cc2)CC1 | > 50 | 35.8 | Non-toxic | 1.1 | –
3 | CN1CCN(c2ccc(/C=C/C(=O)c3cccc(C(=O)/C=C/c4ccc(N5CCN(C)CC5)cc4)c3)cc2)CC1 | 37.8 | 52.8 | Non-toxic | 1.3 | –
4 | CN1CCN(c2ccc(/C=C3\CCC/C(=C\c4ccc(N5CCN(C)CC5)cc4)C3=O)cc2)CC1 | 6 | 73.1 | Non-toxic | 2.6 | Activity (SH-SY5Y [5]): Active
5 | CN1CCN(c2ccc(/C=C3\CNC/C(=C\c4ccc(N5CCN(C)CC5)cc4)C3=O)cc2)CC1 | 2.5 | 90.2 | Non-toxic | 5.8 | Activity [7]: Active; Activity [8]: Active; inhibition [9]: Active; Activity [10]: Active; inhibition [11]: Active; inhibition [12]: Active; inhibition [13]: Active; Activity (SH-SY5Y [5]): Active; inhibition [14]: Active; inhibition [15]: Active; inhibition [16]: Active; Activity [17]: inactive
6 | CN1CCN(c2ccc(/C=C/c3cccc(/C=C/c4ccc(N5CCN(C)CC5)cc4)n3)cc2)CC1 | > 50 | 24 | Non-toxic | 1.1 | –
7 | Cc1c(C)c2c(c(C)c1O)CCC(C)(C(=O)O)O2 (configuration not stated) | – | – | – | – | Activity (SH-SY5Y [6]): Active
8 | CC(=O)N[C@@H](CS)C(=O)O | – | – | – | – | Activity (SH-SY5Y [6]): inactive
9 | CN1CCN(c2ccc(/C=C/c3cccc(/C=C/c4ccc(N5CCN(C)CC5)cc4)c3)cc2)CC1 | > 50 | 42.1 | Non-toxic | 1.2 | –
10 | Oc1c(I)cc(Cl)c2cccnc12 | – | – | – | – | inhibition [11]: Active; inhibition [14]: Active

More lines, main results first:

Row | IC50 [1] [µM] | inhibition [2] [%] | Structure (SMILES) | Activity (SH-SY5Y [3]) | Ratio [4] | other results
11 | 12.6 | 67.2 | CN1CCN(c2ccc(/C=C3\CC/C(=C\c4ccc(N5CCN(C)CC5)cc4)C3=O)cc2)CC1 | Non-toxic | 1.7 | Activity (SH-SY5Y [5]): Active
12 | 12.1 | 71.3 | COc1cc(/C=C/C(=O)CC(=O)/C=C/c2ccc(O)c(OC)c2)ccc1O [CURCUMIN] | – | 2.5 | Activity (SH-SY5Y [6]): Active
13 | 17.6 | 65.1 | CN1CCN(c2ccc(/C=C3\CN(C)C/C(=C\c4ccc(N5CCN(C)CC5)cc4)C3=O)cc2)CC1 | Non-toxic | 4.7 | –
14 | 9.2 | 77.8 | CN1CCN(c2ccc(/C=C/C(=O)CC(=O)/C=C/c3ccc(N4CCN(C)CC4)cc3)cc2)CC1 | Non-toxic | 1.9 | –
15 | 21.5 | 68.6 | CN1CCN(c2ccc(/C=C/C(=O)/C=C/c3ccc(N4CCN(C)CC4)cc3)cc2)CC1 | Non-toxic | 3.2 | Activity (SH-SY5Y [5]): Active
